Reference: ChEMBL document CHEMBL1144664, “Design, synthesis, and SAR of new pyrrole-oxindole progesterone receptor modulators leading to 5-(7-fluoro-3,3-dimethyl-2-oxo-2,3-dihydro-1H-indol-5-yl)-1-methyl-1H-pyrrole-2-carbonitrile (WAY-255348)” (J Med Chem, 2008)

Legend:
[1] = molecular target: T1, Progesterone receptor (Homo sapiens, UniProt P06401); experiment: Antagonist activity at human PR expressed in human T47D cells assessed as inhibition of progesterone induced alkaline phosphatase; format: functional, cell-based
T1 sequence (P06401 whole entry): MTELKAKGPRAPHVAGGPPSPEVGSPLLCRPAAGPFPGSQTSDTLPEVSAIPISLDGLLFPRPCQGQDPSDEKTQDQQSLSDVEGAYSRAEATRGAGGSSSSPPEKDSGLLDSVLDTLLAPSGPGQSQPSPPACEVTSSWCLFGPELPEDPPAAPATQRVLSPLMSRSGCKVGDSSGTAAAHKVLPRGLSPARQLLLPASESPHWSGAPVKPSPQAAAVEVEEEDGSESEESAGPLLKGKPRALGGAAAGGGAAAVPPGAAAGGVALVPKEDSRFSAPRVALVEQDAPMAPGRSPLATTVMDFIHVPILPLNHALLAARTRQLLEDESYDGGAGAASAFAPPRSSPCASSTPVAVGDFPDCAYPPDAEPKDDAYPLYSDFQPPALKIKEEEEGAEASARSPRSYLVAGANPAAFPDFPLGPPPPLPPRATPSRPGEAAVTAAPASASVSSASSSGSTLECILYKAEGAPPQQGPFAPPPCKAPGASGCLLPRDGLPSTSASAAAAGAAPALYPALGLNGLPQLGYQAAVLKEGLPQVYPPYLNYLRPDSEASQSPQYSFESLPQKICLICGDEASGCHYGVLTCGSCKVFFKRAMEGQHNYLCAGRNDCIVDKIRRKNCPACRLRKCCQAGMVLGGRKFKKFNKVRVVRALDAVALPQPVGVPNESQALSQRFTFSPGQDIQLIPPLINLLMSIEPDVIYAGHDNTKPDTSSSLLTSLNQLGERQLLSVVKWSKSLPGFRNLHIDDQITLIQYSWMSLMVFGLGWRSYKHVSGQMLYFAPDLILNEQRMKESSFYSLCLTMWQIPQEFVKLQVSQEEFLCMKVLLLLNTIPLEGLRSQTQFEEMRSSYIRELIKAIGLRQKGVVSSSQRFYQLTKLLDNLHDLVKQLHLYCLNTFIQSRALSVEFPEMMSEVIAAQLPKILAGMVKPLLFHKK

[2] = molecular target: T1, Progesterone receptor; experiment: Displacement of [3H]R5020 from human PR in human T47D cells by whole cell assay; format: cell-based
[3] = Stability in human liver microsome assessed as half life; format: ADME; details: liver microsomes
Summary of the method: (§1)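 Female rat, cynomolgus monkey and human liver microsome stability; half-life (min) reported.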

[4] = Stability in cynomolgus monkey liver microsome assessed as half life; format: ADME, Macaca fascicularis; details: liver microsomes; summary of the method: as §1
[5] = Stability in rat liver microsome assessed as half life; format: ADME; details: liver microsomes; summary of the method: as §1
[6] = tested on: Cynomolgus monkey; experiment: Induction of early menses in cynomolgus monkey at 5 mg/kg, po; format: organism-based, Macaca fascicularis; parameters: dose 5 mg/kg, route oral; details: in vivo
[7] = molecular target: T1, Progesterone receptor; experiment: Agonist activity at human PR expressed in human T47D cells assessed as stimulation of alkaline phosphatase; format: functional, cell-based
Summary of the method: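 Cell-based agonist-mode assay in T47D cells, without progesterone. Cells were suspended in DMEM/F12 with 5% charcoal-stripped FBS, then incubated with compound for 24 h at 37 °C in 5% CO2. Cells were lysed in 0.1 M Tris-HCl pH 9.8 with 0.2% Triton, and 4 mM p-nitrophenyl phosphate was added. OD405 was read every 5 min for 30 min. EC50 comes from dose-response analysis and is the mean of at least duplicates.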

[8] = organism: Rattus norvegicus; experiment: Antagonist activity in rat uterus assessed as progesterone-induced decidualization response in stromal cells; format: functional
Summary of the method: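 Female rat decidualization model: compound given orally in 0.5% methyl cellulose/2% Tween 80 to antagonize the progesterone-induced decidual response of uterine stromal cells. ED50 reported.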

[9] = Half life in Sprague-Dawley rat at 0.5 mg/kg, iv; format: ADME, organism-based; parameters: dose 0.5 mg/kg, route intravenous; details: in vivo
Summary of the method: (§2)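 Female Sprague–Dawley rats dosed as 1-in-4 cassette or discrete studies. iv in DMSO/PEG200 20:80; po in aqueous 2% Tween 80/0.5% methyl cellulose. Parameters reported: C0, Cmax, t1/2, plasma clearance, Vss, AUC0-inf and %F.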

[10] = Drug level in cynomolgus monkey at […], iv; format: ADME, organism-based, Macaca fascicularis; parameters: dose 0.25 mg/kg, route intravenous; details: in vivo
[11] = Volume of distribution at steady state in cynomolgus monkey at […], iv; format: ADME, organism-based, Macaca fascicularis; parameters: dose 0.25 mg/kg, route intravenous; details: in vivo, read-out: Vdss
[12] = Plasma clearance in cynomolgus monkey at […], iv; format: ADME, organism-based, Macaca fascicularis; parameters: dose 0.25 mg/kg, route intravenous
[13] = Plasma clearance in Sprague-Dawley rat at 0.5 mg/kg, iv; format: ADME, organism-based; parameters: dose 0.5 mg/kg, route intravenous; summary of the method: as §2
[14] = AUC (0 to infinity) in Sprague-Dawley rat at 0.5 mg/kg, iv; format: ADME, organism-based; parameters: time infinity, dose 0.5 mg/kg, route intravenous; details: plasma
[15] = Volume of distribution at steady state in Sprague-Dawley rat at 0.5 mg/kg, iv; format: ADME, organism-based; parameters: dose 0.5 mg/kg, route intravenous; details: in vivo, read-out: Vdss; summary of the method: as §2
[16] = Drug level in Sprague-Dawley rat at 0.5 mg/kg, iv; format: ADME, organism-based; parameters: dose 0.5 mg/kg, route intravenous; details: in vivo; summary of the method: as §2

## Cn1c(C#N)ccc1-c1ccc2c(c1)CC(=O)N2
[1]
  IC50: 20 nM
[2]
  IC50: 80 nM
[3]
  half-life: > 30 min
[4]
  half-life: > 30 min
[5]
  half-life: > 30 min

## CCC1(CC)C(=O)Nc2ccc(-c3ccc(C#N)n3C)cc21
[2]
  IC50: 36 nM
[3]
  half-life: > 30 min
[4]
  half-life: 15 min
[5]
  half-life: 10 min

## Cn1c(C#N)ccc1-c1ccc2c(c1F)C(C)(C)C(=O)N2
[1]
  IC50: 5.9 nM
[2]
  IC50: 5.5 nM
[5]
  half-life: 2 min

## CN1C(=O)C(C)(C)c2cc(-c3ccc(C#N)n3C)cc(F)c21
[1]
  IC50: 15 nM

## Cn1c(C#N)ccc1-c1ccc2c(c1)C(C)(C)OC(=O)N2
[2]
  IC50: 4.9 nM

## C=C1CCO[C@]12CC[C@H]1[C@@H]3CCC4=CC(=O)CCC4=C3[C@@H](c3ccc(C(C)=O)cc3)C[C@@]12C
[6]
  Activity: 50%

## Cn1c(C#N)ccc1-c1cc(F)c2c(c1)C1(CCCCC1)C(=O)N2
[7]
  EC50: 1.3 nM
[2]
  IC50: 3.6 nM

## CCN1C(=O)C(C)(C)c2cc(-c3ccc(C#N)n3C)cc(F)c21
[1]
  IC50: 29 nM

## Cn1c(C#N)ccc1-c1ccc2c(c1)C1(CCCCC1)C(=O)N2
[7]
  EC50: 2.3 nM
[2]
  IC50: 3.3 nM

## Cn1c(C#N)ccc1-c1ccc2c(c1)C(C)(C)OC(=S)N2 [TANAPROGET]
[7]
  EC50: 0.15 nM
[2]
  IC50: 0.5 nM

## CCCN1C(=O)C(C)(C)c2cc(-c3ccc(C#N)n3C)cc(F)c21
[1]
  IC50: 27 nM

## N#Cc1ccc(-c2ccc3c(c2)CC(=O)N3)[nH]1
[1]
  IC50: 300 nM

## CC(=O)OCN1C(=O)C(C)(C)c2cc(-c3ccc(C#N)n3C)cc(F)c21
[1]
  IC50: 48 nM

## Cn1c(C#N)ccc1-c1cc(F)c2c(c1)C1(CCCC1)C(=O)N2
[7]
  EC50: 3000 nM
[2]
  IC50: 14.7 nM

## CC#C[C@]1(O)CC[C@H]2[C@@H]3CCC4=CC(=O)CCC4=C3[C@@H](c3ccc(N(C)C)cc3)C[C@@]21C [MIFEPRISTONE]
[8]
  ED50: 0.7 mg/kg
[6]
  Activity: 60%

## Cn1c(C#N)ccc1-c1ccc2c(c1)C(C)(C)C(=O)N2
[9]
  half-life: 180 min
[10]
  C0: 241 ng/mL
[11]
  Vd: 1.6 L/kg
[2]
  IC50: 22 nM
[3]
  half-life: > 30 min
[4]
  half-life: 13 min
[5]
  half-life: 6 min
[12]
  clearance: 12 mL/min/kg
[6]
  Activity: 0%
[13]
  clearance: 9 mL/min/kg
[14]
  AUC(0-inf): 937 ng·h/mL
[15]
  Vd: 2.2 L/kg
[16]
  C0: 288 ng/mL

## Cn1c(C#N)ccc1-c1cc2c(cc1F)NC(=O)C2(C)C
[1]
  IC50: 20.3 nM
[5]
  half-life: 30 min

## Cn1c(C#N)ccc1-c1ccc2c(c1)C1(CCCC1)C(=O)N2
[7]
  EC50: 300 nM
[2]
  IC50: 8.1 nM
